Experimental data from ChEMBL document CHEMBL2176904, “Nonpeptidic lysosomal modulators derived from z-phe-ala-diazomethylketone for treating protein accumulation diseases” (ACS Med Chem Lett, 2012).
One block for each compound: values may come before it. The source made the active and inactive calls. The calls are words filed in the database; no cut-off is given here.

Assays:
Hippocampus [1] = test: Up-regulation of cathepsin-D level in lysosome of rat hippocampal slice cultures at 3 to 10 uM after 4 days by immunoblot analysis in presence of brefeldin-A; type: functional, tissue-based
Outline: (§1)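 Organotypic hippocampal slice cultures from rat were treated daily with compound or vehicle. Cathepsin immunoreactivity was measured by immunoblot image analysis and reported as mean IOD ± SEM. Where stated, brefeldin A was co-present.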

Hippocampus [2] = test: Up-regulation of cathepsin-B level in lysosome of rat hippocampal slice cultures at 3 to 10 uM after 4 days by immunoblot analysis; type: functional, tissue-based; outline: as §1
Hippocampus [3] = test: Up-regulation of cathepsin-D level in lysosome of rat hippocampal slice cultures at 3 to 10 uM after 4 days by immunoblot analysis; type: functional, tissue-based; outline: as §1
Cathepsin B [4] = biological target: T1, Cathepsin B (Homo sapiens, UniProt P07858); test: Inhibition of cathepsin-B using Z-Arg-Arg AMC as substrate by fluorescence assay
Outline: (§2)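 Z-Arg-Arg AMC as fluorogenic substrate, compounds titrated. Mean fluorescence units ± SEM were normalized to percent of control. Percent inhibition and IC50 range were fitted by nonlinear regression with one-site competition equations. Untreated control activity was compared with the highest compound concentration by unpaired t test.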

Hippocampus [5] = test: Up-regulation of cathepsin-B level in lysosome of rat hippocampal slice cultures at 3 to 10 uM after 4 days by immunoblot analysis in presence of brefeldin-A; type: functional, tissue-based; outline: as §1
Cathepsin B [6] = biological target: T1, Cathepsin B; test: Inhibition of cathepsin-B using Z-Arg-Arg AMC as substrate by fluorescence assay relative to control; conditions: concentration not given here; outline: as §2
Hippocampus [7] = test: Up-regulation of cathepsin-B level in lysosome of rat hippocampal slice cultures at 0.3 to 1 uM after 4 days by immunoblot analysis; type: functional, tissue-based; outline: as §1
Hippocampus [8] = test: Up-regulation of cathepsin-D level in lysosome of rat hippocampal slice cultures at 0.3 to 1 uM after 4 days by immunoblot analysis; type: functional, tissue-based; outline: as §1
Hippocampus [9] = test: Up-regulation of cathepsin-B level in lysosome of rat hippocampal slice cultures at 20 uM after 4 days by immunoblot analysis; type: functional, tissue-based; conditions: 10 uM, in the assay text read “10 uM” for “20 uM”
Hippocampus [10] = test: Up-regulation of cathepsin-D level in lysosome of rat hippocampal slice cultures at 10 uM after 4 days by immunoblot analysis relative to PADK
Hippocampus [11] = test: Up-regulation of cathepsin-B level in lysosome of rat hippocampal slice cultures at 10 uM after 4 days by immunoblot analysis relative to PADK
Mus musculus [12] = test: Reduction of 8 to 10-kDa oligomeric amyloid beta species in APPSwInd transgenic mouse 20Lms/2J hippocampal homogenates at 25 mg/kg, ip qd for 9 days relative to wild type mouse; type: functional, organism-based; parameters: dose 25 mg/kg; conditions: Hippocampus
Mus musculus [13] = test: Increase of active form of cathepsin-B level in APPSwInd transgenic mouse 20Lms/2J hippocampal homogenates at 25 mg/kg, ip qd for 9 days relative to wild type mouse; type: functional, organism-based; parameters: dose 25 mg/kg; conditions: Hippocampus
Mus musculus [14] = test: Inhibition of postsynaptic loss of GluR1 protein level in APPSwInd transgenic mouse 20Lms/2J hippocampal homogenates at 25 mg/kg, ip qd for 9 days relative to wild type mouse; type: functional, organism-based; parameters: dose 25 mg/kg; conditions: Hippocampus
Mus musculus [15] = test: Inhibition of presynaptic loss of amphiphysin-I protein level in APPSwInd transgenic mouse 20Lms/2J hippocampal homogenates at 25 mg/kg, ip qd for 9 days relative to wild type mouse; conditions: Hippocampus

SMILES: CCCNC(=O)[C@H]1O[C@@H]1C(=O)N[C@H](C(=O)N1CCC[C@H]1C(=O)OC)[C@@H](C)CC
- Activity (Hippocampus [7]): inactive
- Activity (Hippocampus [8]): inactive
- IC50 (Cathepsin B [4]): 80 nM
- inhibition (Cathepsin B [6]): 100%

SMILES: CC(=O)N(Cc1ccccc1)C[C@@H](O)[C@H](Cc1ccccc1)NC(=O)OCc1ccccc1
- Activity (Mus musculus [12]): Active
- Activity (Mus musculus [13]): Active
- inhibition (Mus musculus [14]): Active
- Activity (Hippocampus [9]): Active
- inhibition (Mus musculus [15]): Active
- IC50 (Cathepsin B [4]): > 100000 nM
- inhibition (Cathepsin B [6]): 8%

Continued, in another order:

- IC50 (Cathepsin B [4]): 9400 nM
- inhibition (Cathepsin B [6]): 100%
SMILES: C[C@H](NC(=O)[C@H](Cc1ccccc1)NC(=O)OCc1ccccc1)C(=O)C=[N+]=[N-]
- Activity (Hippocampus [1]): inactive
- Activity (Hippocampus [2]): Active
- Activity (Hippocampus [3]): Active
- Activity (Hippocampus [5]): inactive

- inhibition (Cathepsin B [6]): 13%
SMILES: [N-]=[N+]=CC(=O)N(Cc1ccccc1)C[C@@H](O)[C@H](Cc1ccccc1)NC(=O)OCc1ccccc1
- Activity (Hippocampus [9]): Active
- fold change (FC) (Hippocampus [10]): 2
- fold change (FC) (Hippocampus [11]): 2

- IC50 (Cathepsin B [4]): 2000 nM
SMILES: N#[N+][CH-]C(=O)N(Cc1ccccc1)C[C@@H](O)[C@H](Cc1ccccc1)NC(=O)OCc1ccccc1
